Data published in ChEMBL document CHEMBL1122218, “Phosphonate analogues of pyridoxal phosphate with shortened side chains” (J Med Chem, 1983).
Several values for one entry are separate records, joined by “and”; a condition that tells them apart may be missing. Equal values may be shown once.

Experiment: Apparent acid dissociation constant (pK) was determined
Format: ADME
Conditions: for pKa: read-out: pK
Summary of the method: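 Analogue bound to apo-aspartate aminotransferase (complex formed at pH 8.3) was titrated toward lower pH by adding 2 M acetate buffer, pH 5.4. Absorption spectra were followed for the shift of the bound-coenzyme band to 420 nm, and the pK was estimated from the pH dependence of that spectral change.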

| SMILES | pK | pKa |
| --- | --- | --- |
| CCOP(=O)(Cc1cnc(C)c(O)c1CO)OCC | 8.59 | 4.53 |
| CCOP(=O)(Cc1cnc(C)c(O)c1C=O)OCC | 3.03 and 7 | – |

Further lines, with some results ahead:

| pK | SMILES | pKa |
| --- | --- | --- |
| 3.91 and 8.21 | CCOP(=O)(O)Cc1cnc(C)c(O)c1C=O | – |
| 8.05 | Cc1cnc(C)c(O)c1C=O | 4.15 |
| 4.07 and 6.76 and 9.2 | Cc1ncc(CP(=O)(O)O)c(C=O)c1O | – |
| 3.62 and 6.1 and 8.33 | Cc1ncc(COP(=O)(O)O)c(C=O)c1O [PYRIDOXAL PHOSPHATE ANHYDROUS] | – |
